{"source": "ChEMBL document CHEMBL5634116", "about": "“Strategies for developing retinoic acid receptor alpha-selective antagonists as novel agents for male contraception” (Eur J Med Chem, 2023)", "key": {"[1]": {"test": "Metabolic stability in CD-1 mouse liver microsomes assessed as compound remaining in presence of NADPH measured for 60 mins at 10^-6 M", "assay_type": "ADME, Microsome", "settings": "dose 1 10^-6M, read-out: Stability"}, "[2]": {"test": "Drug uptake in CD-1 mouse plasma at 10 mg/kg, po measured for 30 mins by LC-MS/MS analysis", "assay_type": "ADME, organism-based", "settings": "in vivo, 0.5 h", "procedure,_shortened": "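Male CD-1 mice, 6-8 weeks, single oral dose 10 mg/kg in 80% Carbitol/20% saline (1.75 mg/ml). Sets of 3 mice bled and euthanized at 5, 15, 30 min to 24 h; plasma frozen ≤ −20 °C, acetonitrile-precipitated with internal standard, analysed by isocratic LC-MS/MS against calibration standards. Mean ± S.D. of 3 animals.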"}, "[3]": {"test_system": "Mus musculus", "test": "Effect on fertility in CD-1 mouse assessed as size of embryonic litters formed post-cessation of drug treatment at 5 mg/kg/day, po for 7 days followed by drug cessation and initiation of mating for 2 weeks", "assay_type": "functional", "settings": "time 3 weeks"}, "[4]": {"test": "Partition coefficient, logD of compound in 1-octanol/PBS at pH 7.4", "assay_type": "physicochemical", "settings": "octanol/water", "procedure,_shortened": "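Distribution between 1-octanol and PBS at pH 7.4; log D reported.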"}, "[5]": {"molecular_target": "T1, Retinoic acid receptor beta (Homo sapiens, UniProt P10826)", "T1 sequence (P10826 whole entry)": "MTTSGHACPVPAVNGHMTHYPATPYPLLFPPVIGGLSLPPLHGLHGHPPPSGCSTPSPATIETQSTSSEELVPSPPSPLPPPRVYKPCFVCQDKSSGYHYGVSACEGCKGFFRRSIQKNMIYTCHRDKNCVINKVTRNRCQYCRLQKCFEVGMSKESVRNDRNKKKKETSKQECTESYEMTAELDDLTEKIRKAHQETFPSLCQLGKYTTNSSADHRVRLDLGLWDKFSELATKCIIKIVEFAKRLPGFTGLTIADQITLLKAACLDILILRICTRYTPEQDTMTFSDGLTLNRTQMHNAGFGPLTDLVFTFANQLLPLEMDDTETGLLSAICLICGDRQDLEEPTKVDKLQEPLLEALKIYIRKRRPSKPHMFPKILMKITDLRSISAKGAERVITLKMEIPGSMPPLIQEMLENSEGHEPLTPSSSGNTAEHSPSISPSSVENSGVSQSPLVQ", "test": "Antagonist activity at recombinant human RAR-beta expressed in mammalian cells in presence of ATRA by luciferase reporter gene based transactivation assay", "assay_type": "cell-based"}, "[6]": {"test_system": "Mus musculus", "test": "Effect on spermatogenesis in CD-1 mouse assessed as reduction in sperm count administered as Avicel formulation at 10 mg/kg/day, po for 28 days consecutively measured on day 1 post-cessation of drug treatment by hemocytometry relative to control", "assay_type": "functional", "set-up": "scale not given: the % may be the effect or the level left", "settings": "time 29 day"}, "[7]": {"test_system": "Mus musculus", "test": "Effect on spermatogenesis in CD-1 mouse assessed as abnormality in spermatid release at 5 mg/kg/day, po for 7 days measured after 4 weeks post-cessation of drug treatment by hematoxylin counter-staining based analysis", "assay_type": "functional, organism-based", "settings": "time 5.0 weeks"}, "[8]": {"test": "Metabolic stability in CD-1 mouse intestinal microsomes assessed as compound remaining at 2 x 10^-6 M in presence of NADPH measured for 60 mins", "assay_type": "ADME, Intestine, Microsome", "settings": "dose 2 10^-6M, read-out: Stability", "procedure,_shortened": "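Male CD-1 mouse intestinal microsomes with NADPH, compound at 2.0 ×10−6 M, 60 min; percent parent remaining.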"}, "[9]": {"test_system": "Mus musculus", "test": "Effect on spermatogenesis in CD-1 mouse assessed as abnormality in spermatid release at 10 mg/kg/day, po for 2 weeks measured measured after 4 weeks post-cessation of drug treatment by hematoxylin counter-staining based analysis", "assay_type": "functional, organism-based", "settings": "time 6.0 weeks", "procedure,_shortened": "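CD1 males given 10 mg/kg/day orally for 2 weeks dissolved in 20% aqueous Kollisolv (n = 10 per time point); vehicle-only controls n = 5. Testes collected one day or 4 weeks after cessation, fixed in 4% paraformaldehyde or Bouin's, paraffin-embedded, PAS-stained with hematoxylin counterstain and tubules staged by bright-field microscopy.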"}, "[10]": {"test_system": "Mus musculus", "test": "Effect on spermatogenesis in CD-1 mouse assessed as testicular weight at 5 mg/kg/day, po for 7 days measured on day 1 post-cessation of drug treatment (reference value: […] +/- 0.01 g)", "assay_type": "functional", "settings": "time 8 day"}}, "note": "pIC50: −log10 of the molar value. Calls of active or inactive are those of the source. No cut-off for these calls is given here.", "data": [{"smiles": "Cc1ccc(C2=CC(C)(C)Oc3ccc(C(=O)Nc4ccc(C(=O)O)cc4)cc32)cc1", "values": [{"measurement": "remaining at 1 h, 1 µM", "setting": "[1]", "value": 100, "unit": "%"}, {"measurement": "Drug uptake", "setting": "[2]", "value": "Active"}, {"measurement": "Activity", "setting": "[3]", "value": 12.15}, {"measurement": "logD", "setting": "[4]", "value": 3.35}, {"measurement": "pIC50", "setting": "[5]", "value": "< 5.48"}, {"measurement": "Activity", "setting": "[6]", "value": "~56", "unit": "%"}, {"measurement": "Activity", "setting": "[7]", "value": "inactive"}, {"measurement": "remaining at 1 h, 2 µM", "setting": "[8]", "value": 100, "unit": "%"}, {"measurement": "Activity", "setting": "[9]", "value": "inactive"}, {"measurement": "Activity", "setting": "[10]", "value": 0.11, "unit": "g"}]}]}
